Fewer inactive variants are shown than the library holds.

B1: tRNA (parent)
chain: GUUCCGUUGGCGUAAUGGUAACGCGUCUCCCUCCUAAGGAGAAGACUGCGGGUUCGAGUCCCGUACGGAACG

The data set covers variants of B1. Description: yeast fitness relative to wild type (ratio to wild type); higher = fitter; tRNA-Arg(CCU), competitive growth, 37 C, YPD. The gist of the method:
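The tRNA-Arg(CCU) gene variants were made by chemical synthesis with a 3% per-site mutation rate at 69 sites and inserted at the native genomic locus of Saccharomyces cerevisiae. After pooling, the strains were competed in YPD at 37°C for 24 hours in six parallel replicates. Gene amplicons from the start population and each end population were read by 100-nucleotide paired-end sequencing, and Darwinian fitness relative to wild type was taken from genotype frequency changes. Genotypes needed ≥ 100 starting reads, and estimates < 0.5 were set to 0.5.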
On to GUUGCGUUGGCGUAAUGGUAACGCGUCUCCCCCCUAAGGAGAAGACUGCGGGUUCGAGUCCCCUACGGAACG, for which the yeast fitness came to 0.605.
To GUUGCGUUGGCGCAAUGGUAACGCGUCUCCCUCCUAAGCAGAAGACUGCGGGUUCGAGUCCCGUACGGAACG belongs at most 0.5; to GUUGCGUUGGCGUAAUGGUAACGCGUCUCCCACCUAACGAGAAGACUGCGGGUUCGAGUCCCGUACGGAACG, at most 0.5; to GUUGCGUGGGCGUAAUGGUAACGCGUGUCCCUCCUAAGGAGAAGACUCCGGGUUCGAGUCCCGUACGGAACG, at most 0.5.
Next, GUUGCGUUGGCGUAAUGGAAACGCGUCUCCGUCCUAAGGAGAAGACUGCGGGUUCGAGUCCCGUACGGAACG: at most 0.5; GUUGCGUUGGCGUAACGGUAACGCGUCUCCCUCCUAAGGAGAAGACUGCGGGUUCGAGUCCCGUACGGACCG: 0.709.
For GUUGCGUUGGCGUAAUGGUAACGCGUCUCCCACGUAAGGACAAGACUGGGGGUUCGAGUCCCGUACGGAACG, the yeast fitness is at most 0.5.
Regarding GUUGCGUUGGCGUAAUGGCAACGCGUCUCCCUCCUAAGGAGAAGACUGCGAGUUCGAGUCCCGUGCGGAACG, the yeast fitness is at most 0.5.
For the variant GUUGCGUUGGCGUAAUGGUAACGCGUCUCCCUCCAAAGGAGAAGACUGCGGGUUCGAGUCACGUACGGAACG, the yeast fitness was at most 0.5.
Next, GUUGCGUUGGCGUAACGGUAACGCGUCUGCCUCCUUAGGAGAAGACUGCGGGUUCGAGUGCCGUACGGAACG: at most 0.5; GUUGCGUUGGCGUAACGGUAACGCGUGUCCCUCCUAAGGGGAAGACUACGGGUUAGCGUCCCGUACGGAACG: at most 0.5.
To GUUGCGUUGGCGUAAUGGUAACGCGUCUCCCUCCAAAGGAGAAGACUGCGGGUCCGAGUCGCGUACGGAACG belongs 0.765; to GUUGCGUUGGCGUAAUGGCAACGCGUCUCCCUCCUAAGGAGAAGACUCCGGGUUCGAGUCCCGUACGGCACG, 0.602.
GUUGCGUUGGCGUAAUGGUAACGCGUCACCCUGCUAAGGAGAAGACUGCGGGUUCGAGUCCCGUACGGAACG: the yeast fitness is at most 0.5.
Next, GUUGCGUUGGCGUAACGGUAACGCGUGUCCCUCCUAAGGGGAAGACUACGGGUUCGCGUCCCGUACGGAACG: 0.572; GUUGCGUUGGCGUAACGGUAACGCGUCUCCUUCCUGAGGAGAAGACUGCGGGUUCGAGUCCCGUACGGAACG: at most 0.5.
Next, GUUGCGUUGGCGUAAUGGUAACGCGGCUCCCUCCUAAGCAGAAGACUACGGGUUCGAGUCCCGUACGGAACG: 0.611; GUUGCGUUGGCGUAAUGGUAACGCGUCUCCCUCCAAAGGAGAAGACUGCGGGUUCGAGUCCCGUACGGAACG: 0.772; GUUGCGUUGGCGCAAUGGUAACGCGUCUCCCUCCUAAGGAGAAGACUGCGGGUUCGAGUCCCGUACGGAGCG: 0.618.
Next, GUUGCGUUGGCGUAAUGGUAACGCGUCACCGUCCUAAGGAGAAGACUGCGGGUUCGAGUCCCGUACGGAACG: at most 0.5; GUUGCGUUGGCGUAACGGUAACGCGUGUCCCUCCUAAGGGGAAGACUACGGGUUCGCGUCCUGUACGGAACG: 0.537.
As for GUUGCGUGAGUGUAAUGGUAACGCGUCUCCCUCGUAAGGAGAAGACUGCGGGUUCGAGUCACGUACGGAACG, the yeast fitness is at most 0.5.
To GUUGCGUUGGCGUAAUGGUAACGCGUCACCCUCCUAAGGCGAAGACUGCAGGUUCGAGUCCCGUACGGAACG belongs at most 0.5.
To GUUGCGUGGGCGUAAUGGUAACGCGUCUCCCUCCUAAGGAGAAGACUGCGGGUUCGAGUACCGAAUGGAACG belongs 0.711.
On to GUUGCGUUGGCGUAAUGGCAACGCGUCUCCCUCCUAAGGAGAAGACUGCGGGUUCGAGUCCUGUACGGAACG, for which the yeast fitness is 0.799.
Next, GUUGCGUUGGCGAAAUGGUACCGCGUCUCCCUCCAAAGGAGAAGACUGCGGGUUCGAGUCCCGUCCGGAACG: at most 0.5; GUUGCGUUGGCGUAAUGGCAACGCGUCUCCCUCCUAAGGAGAGGCUUGCGGGUUCGAGUCCCGUACGGAACG: at most 0.5; GUUGCGUUGGCGUAAUGGAAACGCGUCUGCCUCCUAAGGAAAAGAUUGCGGGUCCGAGUACCGUACGGAACG: 0.737.
As to GUUGCGUUGGCGUAAUGGUAACGCGUCGCACUCCUAAGGAGACGACUGCGGGUUCGAGUCGCGUGCGGAACG, the yeast fitness is at most 0.5.
Take GUUGCGUUGGCGUAAUGGUAACGCGUCGCACUCCUAAGGAGACGACUGCGGGUUCGAGUCGCGUACGGAACG: the yeast fitness was found to be 0.571.
To GUUGCGUUGGCGUAAUGGUAACGCGUCACCCUCCUAAGAAGAAGACUGCGGGUUCGAGUCCCGUACGGAACG belongs at most 0.5; to GUUGCGUUGGCGUAAGGGUAACGCGUCUCUCUCAUAAGGAGAAGACUGCGGGGUCGAGUCCCGUACGGAACG, at most 0.5.
Next, GUUGCGUUGGCGUAAUGGCAACGCGUCUCCCUCCUAAGGAGAAGACUGCGGGUUCGAGUCCCGUACGGAACG: 0.99; GUUGCGUUGGCGUAAUGGUAACGCGUCCCCCUCCUAAGGAGAAGACUGCGGGUUCGAGUCCCGUACGGUACG: 0.568; GUUGCGUUGGCGUAAUGGUAACGCGUCUCCCACGUAAGGACAAGACUGCGGGUUCGAGUCCCGUACGGAACG: at most 0.5.
Next, GUUGCGUUGGCGUAACGGCAACGCGUCUCCCACCUAAGGAGAAGAUUGCGGGUUCGAGUCCCCUACGGAACG: at most 0.5.
As for GUUGCGUUGGCGUAAUGGAAACGCGUCUCCCUCCUAUGGAGGAGACUGCGGGUUCGAGUCCCGUCCAGAACG, the yeast fitness was at most 0.5.
Consider GUUGCGUUGGCGUAAUGGUAACGCGUCGCACUCCUAAGGAGGCGACUGCGGGUUCGAGUCGCGUACGGAACG, for which the yeast fitness is at most 0.5.
To GUUGCGUUGGCGUAACGGUAACGCGUCUCCCUCCUAAGGAGAAAACUACCGGUUCGUGUCCCGUACGGAACG belongs at most 0.5; to GUUGCGUUGGCGUAAUGGUAACGCGUCUCCCGCCUAAGGAGAAGACUGCGGGUUCGAGUCCCGUACGGCACG, at most 0.5.
Next, GUUGCGUUGGCGUAAUGGAAACGCGUCUCCCUCCUAAGGAGAACACUGCGGGUUCGAGUCCCGUACGGAACG: 0.535; GUUGCGUUGGCGUAAUGGUAACGCGACUCUCUCCUAAGGAGAAGACUGCGGGUUCGAGUCCCGUACGGAACG: at most 0.5; GUUGCGUUGGCGUAAGGGCACCGCGUCUCCCUCCUAAGGAGAAGACUGUAGGUUCGAGUCCCGUACGGAACG: 0.621.
To GUUGCGUUGGCGUAACGGUAACGCGUCUCCUUCCUAAGGAGAAGACUGCGAGUUCGAGUCCCGUACGGAACG belongs 0.533; to GUUGCGUUGGCGUAAUGGUAACGCGACUCCCUCCUAAGGAGAUGAGUGCGGGUUCGAGUCCCGUACGGAACG, 0.593.
With GUUGCGUUGGCGUAAUGGUAACGCGCCUCCCUCCUAAGGAGAAGACUGCAGGUUCGAGUCCCGUACGGAACG, the yeast fitness was at most 0.5.
To GUUGCGUUGGCGUAAUGGUAACGCGUCUCCCUCCAUAGGAGAAGACUGCGGGUUCGAGUCCCGUACGGAACG belongs at most 0.5.
For the variant GUUGCGUUGGCGUAAUGGUAACGCGCCUCCCUCCUAAGGAGAAGAUUGCGGGUUCGAGUCCCGUACGGAACG, the yeast fitness came out at 0.702.
To GUUGCGUUGGCGCAAUGGUAACGCGUCUCCCUCCUAAGGAGAAGUCUGCGGGUUCCAGUCCCGUACGGAACG belongs at most 0.5; to GUUGCGUUGGCGUAAGGGUAACGCGUCUCCCUCCUAAGGAGAAGACUGCGGGUUCGAGUCCCGUACGGAACG, 0.831.
To GUUGCGUUGGCGUAACGGUAACGCGUCUCCCUCCUAAGGAGAAAACUACCGGUUCGAGUCCCGUACGGAACG belongs 0.511; to GUUGCGUUGGCGUAAUGGUAACGCGAUUCCCUCCUAAGGAGCAGACUGCGAGUUCGAGUCCCGUUCGGAACG, at most 0.5; to GUUGCGUUGGCGCAAUGGUAACUCGUCUCCCUCCUAAGGAGAAGACUCCAGGUUCGAGUCCCGUACGGAACG, at most 0.5.
Take GUUGCGUUGGCGUAAUGGUAACGCGUCUCCCGCCUAAGGAGAAGACUGCGGGUUCGAGUCCCGUACGGAACG: the yeast fitness came to 0.628.
Turning to GUUGCGUGGGCGUAAUGCUAACGCGUCUCCCUCCUAAGGAGAAGACUGUGGGUUCGAAUCCCGUACAGAACG, the yeast fitness was at most 0.5.
Regarding GUUGCGUUGGCGUAAUGGAAACGCGUCUCCCUCCUAAGGAGAAGAUUGCGGGUUCGAGUCCCGUACGGAUCG, the yeast fitness is at most 0.5.
To GUUGCGUUGGCGUAAUGGUAACGCGUCCCCCUCCUAAGGAGAAGACUGCGGGUUCUAGACCCGUACGGAACG belongs 0.606; to GUUGCGUUGGCGUAAUGGAAACGCGUCUCCCUCCUAUGGAGGAGACUGCGGGUUCGAGUCCCGUACGGAACG, 0.55; to GUUGCGUUGGCGAAAUGGUAACGCGUCUCCCUCCUAAGGAGAGGAGUGCGGGUUCGAGUCCCGUACGGAACG, at most 0.5.
Next, GUUGCGUUGGCGUAACGGUAACGCGUCUCCUUCCUAAGGAGAAGACUGCGGGUUCGAGUCCCGUACGGAACG: 0.554.
To GUUGCGUUGGCGUAAUGGAAACGCGUAUCCCUCCUAAGGAGAAGACUGCGGGUUCGACUCACGUACGGUACG belongs at most 0.5.
Consider GUUGCGUUGGCGCAAUGGUAACGCGUCUCCCUCCUAAGGUGCAGACUGCGGGUUCGAGUCCCGUAUGGAACG, for which the yeast fitness is at most 0.5.
Turning to GUUGCGUUGGCGUAAGGGUAACGCGUCUCUCUCAUAAGGAGAAGACUGCGGGGUCGAGCCCCGUACGGACCG, the yeast fitness was at most 0.5.
On to GUUGCGUUGGCGUAAUGGCAACGCGUCUCCCUCCUAAGGAGAAGACAGUGGGUUCGAGUCCCGUACGCAACG, for which the yeast fitness is at most 0.5.
In the case of GUUGCGUUGGCGUAAUGGUAACGCGUCCCCCUCCUAAGGAGAAGACUGCGGGUUUGAGUCCCGUACGGAACG, the yeast fitness was at most 0.5.
For GUUGCGUUGGCGUAACGGUAACGCGUCUCCCACCUAAGGAGAAGAUUGCGGGUUCGAGUCCCCUACGGAACG, the yeast fitness was at most 0.5.
Next, GUUGCGUUGGCGUAACGGUAACGCGUCUCCCUCCUAAGGAGAAGGCUGCGGGUUCGAGUCCCGUACGGAACG: 0.597; GUUGCGUUGGCGUAAGGGUCGCGCGUCUCUCUCCUAAGGAGAAGACUGCGGGUUCGAGUCCCGUACGGAACG: at most 0.5; GUUGCGUUGGCGCAAUGGUAACGCGUCUCCCUCCUAAGGAGAAGACUGCGGGUUCGAGUGCCGUUCGGAACG: at most 0.5.
Take GUUGCGUUGGCGUAACGGUAACGCGUCUCCUUCCUAAGGAGAAGACUGCGGGUUCGAGUCCCGUACGGACCG: the yeast fitness is at most 0.5.
Next, GUUGCGUUGGCGUAAUGGUAACGCGUCCCCCUCCUAAGGAGAAGACUGCGGGUUCGAGUCCCGUACGGAACG: 0.77.
Regarding GUUGCGUUGGCGCAGUGGUAACGCGUCUCCCUCCUAAGGAGAAGACUACGGGUUCGAGUCACGUACGGAACG, the yeast fitness amounted to 0.672.
To GUUGCGUUGGCGUAAUGGUAACGCGUCUCCCGCCUAAGGAGAAGACUGCGGGUUCGAGUCCUGUACUGAACG belongs at most 0.5; to GUUGCGUUGGCGAAAUGGUAACGCGUCUCCCUCCUAAGGAGAAGACUGCGGGUCCGAGUCCCGUACGGAACG, 0.548.
For GUUGCGUUGGCGUAAUGGCAAGGCGUCUCCCUCCUAAGGAGAAGACUGCAGGUUCGCGUCCCGUACGGAACG, the yeast fitness is at most 0.5.

For the origin of these results see the RNAGym collection of RNA variant scans (doi:10.1126/science.aae0568).
